Test results published in ChEMBL document CHEMBL4513216, “Probing the Open Global Health Chemical Diversity Library for Multistage-Active Starting Points for Next-Generation Antimalarials” (ACS Infect Dis, 2020).

Experiment: Toxicity liver stage against HepG2, at 10uM
Type: cell-based
Design: test concentration 10 uM, cell line HepG2-A16-CD81EGFP
Settings: human, HepG2-A16-CD81EGFP cells; read-out: INHIBITION
Method in brief: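 Uninfected HepG2-A16-CD81EGFP cells, 3 × 10^3 per well, 1536-well, plated on prespotted compound at 10 μM final, parasite-free screening media added to match infected plates; puromycin 10 μM positive, DMSO 0.5% negative; run in parallel with 48 h PbLuc assay at 37 °C, 5% CO2; viability by CellTiter-Glo luminescence, normalized to controls.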

| Structure (SMILES) | cytotoxicity at 10 µM [%] |
| --- | --- |
| CCn1ccnc1CN1CCN(c2cc(C)nc(C3CCCN3)c2)CC1 (stereo not given) | 2.19 |
| O=C1CC2(CCCC2)CC(=O)N1Cc1ncccn1 | 1.27 |
| CN1CCCCc2c1nc1c(c2N)CCCC1 | -0.675 |
| NC(=O)CN1CCC(NC(=O)COc2ccc(Cl)c(Cl)c2)CC1 | -8.7 |
| COCC(=O)N1CCC2(CC1)COCCN2Cc1ccc(F)cc1 | -73.4 |
| CN(Cc1ccco1)C1CCC12CCN(C(=O)C1CCOCC1)CC2 (stereo not given) | -2.92 |
| Cc1cc(NC(=O)CN2CCc3cnc(C(C)C)nc3C2)on1 | -12.1 |
| O=C(NCCCc1nnc2ccccn12)c1ccccc1C1CCNC1 (stereo not given) | -2.51 |
| CCS(=O)(=O)N1Cc2nccn2CC(Cn2cncn2)C1 (stereo not given) | 7.21 |
| NC(=O)CCN(CC(=O)NCc1cccs1)c1ccc(F)cc1 | 8.75 |
| FC1(F)CCN(Cc2cccnc2)CC12CCN(c1ccccc1)C2 (stereo not given) | -84.5 |
| CC1c2ncc(Cn3cccn3)n2CCN1Cc1ccc(F)cc1 (stereo not given) | -107 |
| c1ccc(COC2CCN(c3cncc(-n4cccn4)n3)CC2)cc1 | -9.18 |
| O=C1COC2(CCN(Cc3ccco3)CC2)CN1 | -1.49 |
| COc1ccc(-n2ccnc2-c2cnc(C(C)C)nc2)cc1C(=O)O | -2.42 |
| CC(C)CN1CCCC12CCN(c1nncs1)C2 (stereo not given) | 1.81 |
| CC(C)n1ccnc1C1CCCN(c2ccccn2)C1 (stereo not given) | 1.28 |
| CCc1noc(CN(C)CCC(=O)Nc2ccc(C#N)c(Cl)c2)n1 | 22.5 |
| Cc1cc(C)c(CNC(=O)N2CCC(N3CCNC3=O)CC2)c(=O)[nH]1 | 4.16 |
| Cc1cc(C)c2ncc(C#N)c(N3CCS(=O)(=O)CC3)c2c1 | -8.17 |
| Cc1nn(-c2ccccc2)c(C)c1CN1CCNCC1 | 6.19 |
| CNC(=O)NCC(=O)N1CCCC1Cc1cccc(F)c1 (stereo not given) | -2.59 |

| Structure (SMILES) | cytotoxicity at 10 µM [%] |
| --- | --- |
| Cc1nn(C)c(Cl)c1C1CCCN1Cc1nnc(C2CC2)n1C (stereo not given) | -2.24 |
| CCC(C(=O)N(C)Cc1cc(-c2ccccc2)n[nH]1)n1cccn1 (stereo not given) | -7.35 |
| Cc1c[nH]c(CN2CCCn3nc(CNS(C)(=O)=O)cc3C2)n1 | 1.79 |
| O=C(C1CC1)N1CCCC1C1CCN(Cc2ccccc2)CC1 (stereo not given) | -9.37 |
| COc1cccc(NC(=O)Nc2ccc3c(c2)CC(=O)N3)c1 | -2.35 |
| Cc1cc(N2CCCC(OC(=O)CCN3CCCC3=O)C2)nc(C)n1 (stereo not given) | 2.58 |
| CC(=O)N1CCCN(C(=O)c2ccc(Cn3ccccc3=O)o2)CC1 | -1.4 |
| CN1C(=O)C[C@@H]2[C@@H]1CCN2S(=O)(=O)Cc1ccccc1 | -5.76 |
| Cc1nc(CN2CC(=O)N(C)c3ccccc3C2=O)no1 | -3.78 |
| Cc1ncc(CNCC(=O)NC2CCCCC2)n1-c1ccccc1 | -4.75 |
| COc1ccccc1NC(=O)NCc1nnc(SC)n1C | -0.145 |
| O=C(NCc1ccc(-n2cncn2)nc1)c1cc(Cl)c2c(c1)OCCO2 | -16.5 |
| Cc1cc(C(F)(F)F)nc(C2CCCN2S(C)(=O)=O)n1 (stereo not given) | 2.68 |
| COc1ccccc1C(O)Cn1cc(C(=O)NCc2ccco2)nn1 (stereo not given) | -6.03 |
| Cc1ccc(Cl)cc1NC(=O)C1CSc2ncc(C)c(=O)n2C1 (stereo not given) | 1.42 |
| Cc1nn(C(C)C)c(C)c1CN1CCN(C2CCCCC2)C(=O)C1 | 6.63 |
| CS(=O)(=O)c1nccn1Cc1ccc(OC(F)F)cc1 | -0.627 |
| Cc1ccoc1C(=O)N1CC[C@H]2[C@@H]1CCC(=O)N2c1cccnc1 | -70.4 |
| O=C(CCN1CCc2cncnc2C1)N1CCc2sccc2C1 | 2.37 |
| O=C(CCN1CCCC1C1CCCCC1)N1CCc2sccc2C1 (stereo not given) | -11 |
| O=C(CC1CCCCC1)N1CCN(C(=O)NCc2ccccn2)CC1 | -4.02 |
| Cc1cc(C(=O)N2CCn3cnc(COCC4CC4)c3C2)no1 | 1.85 |

| Structure (SMILES) | cytotoxicity at 10 µM [%] |
| --- | --- |
| Cc1ccsc1CNC(=O)N(C)Cc1cnn(C)c1 | -6.25 |
| CC(C)c1cc(C(=O)N2CCCN(Cc3ccccc3)CC2)n[nH]1 | -5.41 |
| COc1cccc(CCNS(=O)(=O)c2ccc(NC(C)=O)cc2)c1 | 1.54 |
| CC(C)OCc1nn(CC2CC2)c2c1CN(Cc1ccco1)CC2 | -15.4 |
| CNc1nc2cn(Cc3ccc(Cl)cc3)c(=O)c-2c[nH]1 | 8.93 |
| CCN(CC)CCn1cnc(-c2ccccc2)c1-c1cnc(C)s1 | 3.33 |
| c1cncc(OCc2noc3c2CN(Cc2ccsc2)CC3)c1 | 4.76 |
| COc1cc(C2(C(=O)NC3CCC4(CC3)OCCO4)CC2)ccc1C | -13.2 |
| CCOCCCC(=O)NC1CCN(C(C)c2ccccc2)CC1 (stereo not given) | 4.05 |
| Cc1cc(N2CCC(N(C)Cc3cc(=O)c(O)co3)CC2)nc(C)n1 | 2.34 |
| O=C(c1cscn1)N1CCc2ncnc(-c3cccnc3)c2CC1 | -1.6 |
| CCSCCNC(=O)Nc1cc(C(=O)N2CCOCC2)ccc1Cl | -55.2 |
| CCC(CC)n1nc(C)cc1NC(=O)CC1CCOCC1 | -2.17 |
| CC(C)c1nnc(CN2CCCC(c3cc(C(N)=O)[nH]n3)C2)o1 (stereo not given) | -29.7 |
| COCC1Cn2nnc(-c3cnn(C)c3)c2CN1Cc1ccc(C)s1 (stereo not given) | -10.5 |
| Cc1ccsc1CCNC(=O)CCC1CCCCN1C (stereo not given) | -3.13 |
| O=C(NCCCNc1cccnc1)c1ccc2nccn2c1 | -42.4 |
| CCCc1nc(CN2CCN(CC(O)c3ccccc3)CC2)no1 (stereo not given) | -2.89 |
| CCC(NC(=O)c1cc(CC(C)C)nn1C)c1cc(C)ccn1 (stereo not given) | -138 |
| O=C(O)c1cccc(N2C[C@H](NC(=O)C3CCOCC3)[C@@H](C3CC3)C2)n1 | -4.31 |
| O=C1CO[C@@H]2CN(CC3CC3)C[C@H]2N1Cc1cccc(F)c1 | -69.9 |
| CC(C)OCCN1CCN(C(=O)c2cccc(-n3cccn3)n2)CC1 | -3.88 |

| Structure (SMILES) | cytotoxicity at 10 µM [%] |
| --- | --- |
| CN(C)C(=O)N1C[C@H]2CC[C@@H](C1)N(C(=O)CCCn1cncn1)C2 | -12.2 |
| O=C(N[C@@H]1CN(Cc2ccccc2)C[C@@H]2CCCO[C@@H]21)C1CC1 | -6.12 |
| CO[C@H]1CCN(c2ncc(F)cn2)[C@@H]2CN(Cc3ccco3)C[C@H]12 | 13.5 |
| CC(NC1(CNS(=O)(=O)N(C)C)CCCC1)c1ccccc1 (stereo not given) | -5.01 |
| O=C(C1CC=CC1)N1CCCn2nnc(CNc3ncccn3)c2C1 | 6.97 |
| COc1ccc(CN2CCC3(CC2)CCN(CC(C)C)C3=O)cc1 | 3.17 |
| O=C(C1CC1)N1CCC2(COCc3cnc(NCc4ccco4)nc32)C1 (stereo not given) | -1.08 |
| Cc1cc(CN2CCN(C(=O)NCc3csc(C)n3)CC2)on1 | -2.95 |
| CO[C@@H]1CCN(Cc2c(C)noc2C)[C@@H]2CN(Cc3cccnc3)C[C@@H]21 | 11.9 |
| Cc1nn(C)cc1CNC(=O)c1cn(CCC2CCCCN2)nn1 (stereo not given) | -6.15 |
| c1ccc(Cc2noc(CN3CCCCC3Cn3cncn3)n2)cc1 (stereo not given) | -13.2 |
| Cc1ccsc1[C@@H]1CCN(C(=O)CCc2nc3ccccc3[nH]2)C[C@H]1O | -1.67 |
| Cc1cc(C(=O)NCC(F)(F)F)c2c(C3CCCN3)noc2n1 (stereo not given) | 6 |
| CC(C)n1cnnc1Cn1c(=O)ccc2ccccc21 | 5.62 |
| Cc1ccc(CCNc2nc(-c3ccncc3)nc3c2CCNCC3)o1 | -132 |
| COc1cccc2c1OCC(CNc1cc(N)nc(SC)n1)C2 (stereo not given) | 3.37 |
| O=C(NC1CCc2[nH]c(=O)ccc2C1)C1CCOCC1 (stereo not given) | 1.42 |
| CCn1cnnc1C1CCN(C(=O)c2cc3c(s2)CCOC3)CC1 | -6.37 |
| NC(=O)c1ccc(OCCC(=O)NC2CCc3c(F)cccc32)cc1 (stereo not given) | 2.02 |
| CCc1ccsc1C(=O)N1CCCC(c2noc(C)n2)C1 (stereo not given) | 3.77 |
| CN1CCN(Cc2nnc(C3CCN(C4CCCCC4)CC3)n2C)CC1 | 3.18 |
| Cc1ncnc2c1CCN(C(=O)CN(C)C)CC2 | 0.964 |

| Structure (SMILES) | cytotoxicity at 10 µM [%] |
| --- | --- |
| COc1cccc(C2(NC(=O)CCNC(C)=O)CC2)c1 | 1.6 |
| N#Cc1cccnc1NCCNC(=O)N1CCSCC1 | -1.22 |
| CC(C)(C(=O)NCc1ccccc1F)n1cc(Br)cn1 | 0.296 |
| COCCCC1(C(=O)O)CCCN(Cc2cc3c(cc2C)OCCO3)C1 (stereo not given) | -2.3 |
| CCc1ncc(C(=O)N2CCC(O)(CN3CCOCC3)C(C)(C)C2)cn1 (stereo not given) | -4.6 |
| Cc1cnc(N2C[C@@H]3[C@@H](C2)OCC(=O)N3CC(C)C)nc1 | -0.173 |
| Cc1cc(N2CCCC2c2cc(Nc3cnccn3)nc(C)n2)ncn1 (stereo not given) | -14 |
| CCc1nnc2n1CCN(Cc1nc(-c3ccoc3)no1)C2 | -4.1 |
| Cc1cccc(CN2CCC3(CCCN(C(=O)NC(C)C)C3)C2=O)n1 (stereo not given) | 7.51 |
| Cc1nn(C(C)C)c2cn(CC(=O)NC3CCSCC3)nc12 | -2.72 |
| COc1ccccc1C(=O)NC(c1ccccn1)C1CCC(CN)CC1 (stereo not given) | -12.8 |
| COc1ccccc1OCc1nc2cc3c(cc2c(=O)o1)OCCCO3 | 1.37 |
| COCCN1CCC2(CCCN(C(=O)c3cncn3C)C2)CC1 | -1.4 |
| O=C(c1cc(-n2cccn2)ccn1)N(CC(F)(F)F)C1CCCC1 | 5.49 |
| COc1cc(N2CC[C@H]3O[C@@H](C(=O)NC4CCCC4)CC[C@H]32)ncn1 | 13.2 |
| CC(C)(C)c1cc(NC(=O)CN2CCn3c(nnc3C3CC3)C2)on1 | -4.1 |
| c1nc2c(c(C3CC3)n1)CCN(CC1CCOC1)CC2 (stereo not given) | 1.26 |
| O=C1N[C@H]2OCCC[C@H]2[C@H](c2ccccc2)N1 | -0.675 |
| COc1ccc(CN(C)C(=O)CCc2c(C)nc(C)[nH]c2=O)cc1OC | -11.2 |
| COc1ccc2c(c1)CCCN2C(=O)CNCC1CN(C)CCO1 (stereo not given) | 4.78 |
| CCS(=O)(=O)NCCCNC1CSCCc2ccccc21 (stereo not given) | -3.66 |
| CCN(CC)c1ncc(CNC2CCc3ncnn3C2)s1 (stereo not given) | -1.06 |
